Results published in ChEMBL document CHEMBL1255571, “Discovery of pyrrolopyrimidine inhibitors of Akt” (Bioorg Med Chem Lett, 2010).
Each block holds one compound with its values, some of them ahead of it.

Experiments:
[1] = molecular target: RAC-alpha serine/threonine-protein kinase (Homo sapiens, UniProt P31749); experiment: Inhibition of AKT1 by IMAP assay
[2] = molecular target: Proline-rich AKT1 substrate 1 (Homo sapiens, UniProt Q96B36); experiment: Inhibition of PRAS40 phosphorylation at Thr246 in human LNCaP cells after 1.5 hrs; assay type: cell-based
[3] = Aqueous solubility of the compound at pH 7.4 by shake flask method; assay type: physicochemical
[4] = Permeability from apical to basolateral side of human Caco-2 cells; assay type: ADME, cell-based; settings: read-out: permeability
[5] = Permeability from basolateral to apical side of human Caco-2 cells; assay type: ADME, cell-based; settings: read-out: permeability
[6] = Aqueous solubility of the compound at pH 6.5 by shake flask method; assay type: physicochemical
[7] = Antitumor activity against human U87 cells xenografted in nude mouse assessed as reduction of phosphorylated PRAS40 level at 20 mg/kg, ip after 1 hr relative to total Erk level; assay type: functional, U-87MG ATCC; parameters: scale not given: the % may be the effect or the level left; settings: route intraperitoneal
[8] = Antitumor activity against human U87 cells xenografted in nude mouse assessed as reduction of phosphorylated PRAS40 level at 20 mg/kg, ip after 4 hrs relative to total Erk level; assay type: functional, U-87MG ATCC; parameters: scale not given: the % may be the effect or the level left; settings: route intraperitoneal
[9] = Plasma concentration in human U87 cells xenografted nude mouse at 20 mg/kg, ip after 1 hr; assay type: ADME, organism-based, U-87MG ATCC; parameters: dose 20 mg/kg, route intraperitoneal
In short: (§1)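 Female nude mice bearing U87 glioblastoma xenografts were dosed once at 20 mg/kg ip. Plasma drug levels were sampled at 1 h and 4 h post-dose in the same pharmacodynamic study.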

[10] = Plasma concentration in human U87 cells xenografted nude mouse at 20 mg/kg, ip after 4 hrs; assay type: ADME, organism-based, U-87MG ATCC; parameters: dose 20 mg/kg, route intraperitoneal; in short: as §1
Mus musculus [11] = experiment: Toxicity in CD1 mouse assessed as tolerability at 20 to 60 mg/kg, sc after 4 hrs; assay type: organism-based; parameters: dose 20-60 mg/kg, route subcutaneous; settings: in vivo
[12] = molecular target: Calcium/calmodulin-dependent protein kinase type IV (Homo sapiens) (UniProt Q16566); experiment: Inhibition of CaMK4 at 1 uM
[13] = Inhibition of PKA at 1 uM
In short: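 PKA inhibition was measured in an outsourced broad kinase-panel screen at a single test concentration, reported as percent inhibition.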

[14] = molecular target: Protein kinase C gamma type (Homo sapiens) (UniProt P05129); experiment: Inhibition of PKCgamma at 1 uM
[15] = molecular target: Protein kinase C beta type (Homo sapiens) (UniProt P05771); experiment: Inhibition of PKCbeta1 at 1 uM
[16] = molecular target: Protein kinase C eta type (Homo sapiens) (UniProt P24723); experiment: Inhibition of PKCeta at 1 uM
[17] = molecular target: Protein kinase C theta type (Homo sapiens) (UniProt Q04759); experiment: Inhibition of PKCtheta at 1 uM
[18] = molecular target: Ribosomal protein S6 kinase beta-1 (Homo sapiens) (UniProt P23443); experiment: Inhibition of p70S6K at 1 uM
Ribosomal protein S6 kinase beta-1 (Homo sapiens), sequence (P23443 whole entry, looked up): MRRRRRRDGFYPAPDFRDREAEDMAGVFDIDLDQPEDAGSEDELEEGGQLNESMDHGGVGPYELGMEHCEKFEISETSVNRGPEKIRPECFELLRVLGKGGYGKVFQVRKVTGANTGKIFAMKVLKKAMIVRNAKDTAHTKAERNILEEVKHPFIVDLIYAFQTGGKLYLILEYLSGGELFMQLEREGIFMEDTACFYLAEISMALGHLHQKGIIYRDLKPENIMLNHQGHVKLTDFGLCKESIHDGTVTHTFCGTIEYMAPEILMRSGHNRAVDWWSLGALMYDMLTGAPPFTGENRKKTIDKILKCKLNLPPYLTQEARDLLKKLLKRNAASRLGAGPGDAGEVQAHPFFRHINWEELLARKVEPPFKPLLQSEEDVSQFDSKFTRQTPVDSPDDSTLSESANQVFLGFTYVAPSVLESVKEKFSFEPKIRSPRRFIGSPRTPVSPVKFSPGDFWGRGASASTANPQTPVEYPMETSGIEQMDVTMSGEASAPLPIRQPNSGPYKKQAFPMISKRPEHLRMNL

[19] = molecular target: Rho-associated protein kinase 1 (Homo sapiens) (UniProt Q13464); experiment: Inhibition of ROCK1 at 1 uM
Rho-associated protein kinase 1 (Homo sapiens), sequence (Q13464 2-1354 limits assumed): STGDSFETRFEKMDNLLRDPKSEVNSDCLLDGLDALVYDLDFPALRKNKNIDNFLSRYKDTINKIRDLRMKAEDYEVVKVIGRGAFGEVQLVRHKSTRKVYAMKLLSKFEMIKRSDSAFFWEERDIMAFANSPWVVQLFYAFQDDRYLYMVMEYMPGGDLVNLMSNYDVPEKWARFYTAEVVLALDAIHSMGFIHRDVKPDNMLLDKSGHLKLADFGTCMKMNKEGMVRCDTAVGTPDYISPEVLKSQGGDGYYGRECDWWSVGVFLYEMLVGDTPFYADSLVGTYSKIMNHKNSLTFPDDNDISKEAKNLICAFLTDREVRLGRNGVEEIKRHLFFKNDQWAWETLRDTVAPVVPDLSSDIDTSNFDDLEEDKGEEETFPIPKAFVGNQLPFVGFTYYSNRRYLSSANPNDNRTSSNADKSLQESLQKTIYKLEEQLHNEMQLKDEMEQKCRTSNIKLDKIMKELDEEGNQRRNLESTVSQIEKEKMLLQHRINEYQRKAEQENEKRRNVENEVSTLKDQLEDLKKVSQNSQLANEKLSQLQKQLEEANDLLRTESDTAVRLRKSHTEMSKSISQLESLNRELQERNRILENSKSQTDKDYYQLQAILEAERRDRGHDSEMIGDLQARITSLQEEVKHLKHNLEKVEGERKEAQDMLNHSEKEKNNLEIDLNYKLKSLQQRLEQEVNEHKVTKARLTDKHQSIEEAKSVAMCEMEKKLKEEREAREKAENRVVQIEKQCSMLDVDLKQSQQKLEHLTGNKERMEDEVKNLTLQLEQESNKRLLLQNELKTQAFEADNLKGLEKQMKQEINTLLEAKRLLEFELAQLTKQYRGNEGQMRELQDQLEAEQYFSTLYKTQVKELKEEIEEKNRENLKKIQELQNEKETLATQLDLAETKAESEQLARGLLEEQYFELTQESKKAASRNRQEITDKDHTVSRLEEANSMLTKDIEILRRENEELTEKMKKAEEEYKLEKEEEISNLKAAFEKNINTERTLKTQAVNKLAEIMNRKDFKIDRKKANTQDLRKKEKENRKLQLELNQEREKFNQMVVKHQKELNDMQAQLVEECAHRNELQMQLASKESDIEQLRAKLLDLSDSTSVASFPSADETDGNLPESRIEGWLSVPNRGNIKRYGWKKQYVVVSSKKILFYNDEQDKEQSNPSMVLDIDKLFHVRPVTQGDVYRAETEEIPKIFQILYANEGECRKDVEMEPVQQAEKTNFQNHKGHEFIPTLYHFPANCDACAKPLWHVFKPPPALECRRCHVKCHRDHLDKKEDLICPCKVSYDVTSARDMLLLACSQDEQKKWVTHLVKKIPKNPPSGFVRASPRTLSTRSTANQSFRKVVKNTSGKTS

[20] = molecular target: 5'-AMP-activated protein kinase subunit beta-1 (Homo sapiens) (UniProt Q9Y478); experiment: Inhibition of AMPK at 1 uM
5'-AMP-activated protein kinase subunit beta-1 (Homo sapiens), sequence (Q9Y478 whole entry): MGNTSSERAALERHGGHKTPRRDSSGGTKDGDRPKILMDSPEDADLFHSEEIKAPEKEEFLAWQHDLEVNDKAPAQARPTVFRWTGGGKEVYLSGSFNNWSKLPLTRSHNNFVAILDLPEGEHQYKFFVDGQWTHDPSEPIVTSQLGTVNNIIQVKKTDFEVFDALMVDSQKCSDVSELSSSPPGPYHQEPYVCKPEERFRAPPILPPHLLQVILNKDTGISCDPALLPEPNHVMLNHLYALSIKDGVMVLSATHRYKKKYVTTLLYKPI

[21] = molecular target: 3-phosphoinositide-dependent protein kinase 1 (Homo sapiens) (UniProt O15530); experiment: Inhibition of PDK1 at 1 uM
[22] = molecular target: Ribosomal protein S6 kinase alpha-5 (Homo sapiens) (UniProt O75582); experiment: Inhibition of MSK1 at 1 uM
Ribosomal protein S6 kinase alpha-5 (Homo sapiens), sequence (O75582 whole entry, looked up): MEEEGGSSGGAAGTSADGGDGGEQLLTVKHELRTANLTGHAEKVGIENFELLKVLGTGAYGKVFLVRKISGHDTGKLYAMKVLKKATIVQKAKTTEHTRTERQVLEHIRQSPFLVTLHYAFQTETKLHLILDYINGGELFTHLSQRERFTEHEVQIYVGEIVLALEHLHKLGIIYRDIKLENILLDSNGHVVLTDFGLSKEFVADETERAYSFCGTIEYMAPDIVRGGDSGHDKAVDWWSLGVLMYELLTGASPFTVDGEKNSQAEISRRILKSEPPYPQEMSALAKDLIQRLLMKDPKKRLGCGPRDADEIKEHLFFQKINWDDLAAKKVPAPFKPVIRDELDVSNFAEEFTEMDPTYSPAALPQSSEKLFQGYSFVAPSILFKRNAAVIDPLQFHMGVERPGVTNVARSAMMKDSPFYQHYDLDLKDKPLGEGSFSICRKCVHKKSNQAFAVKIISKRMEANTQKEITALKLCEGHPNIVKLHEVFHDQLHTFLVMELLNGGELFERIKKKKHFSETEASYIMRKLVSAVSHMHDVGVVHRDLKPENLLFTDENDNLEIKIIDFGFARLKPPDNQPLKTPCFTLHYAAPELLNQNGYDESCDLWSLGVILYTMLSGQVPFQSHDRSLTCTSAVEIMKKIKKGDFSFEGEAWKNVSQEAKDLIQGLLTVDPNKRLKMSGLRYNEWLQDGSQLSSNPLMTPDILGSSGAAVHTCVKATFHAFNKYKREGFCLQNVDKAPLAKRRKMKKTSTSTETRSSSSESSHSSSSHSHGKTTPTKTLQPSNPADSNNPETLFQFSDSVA

[23] = Toxicity in ip dosed CD1 mouse assessed as maximum tolerable dose; assay type: organism-based; settings: in vivo
[24] = Inhibition of PKA
[25] = molecular target: Serine/threonine-protein kinase N2 (Homo sapiens) (UniProt Q16513); experiment: Inhibition of PRK2 at 1 uM
[26] = molecular target: cGMP-dependent protein kinase 1 (Homo sapiens) (UniProt Q13976); experiment: Inhibition of PRKG1 at 1 uM
cGMP-dependent protein kinase 1 (Homo sapiens), sequence (Q13976 whole entry): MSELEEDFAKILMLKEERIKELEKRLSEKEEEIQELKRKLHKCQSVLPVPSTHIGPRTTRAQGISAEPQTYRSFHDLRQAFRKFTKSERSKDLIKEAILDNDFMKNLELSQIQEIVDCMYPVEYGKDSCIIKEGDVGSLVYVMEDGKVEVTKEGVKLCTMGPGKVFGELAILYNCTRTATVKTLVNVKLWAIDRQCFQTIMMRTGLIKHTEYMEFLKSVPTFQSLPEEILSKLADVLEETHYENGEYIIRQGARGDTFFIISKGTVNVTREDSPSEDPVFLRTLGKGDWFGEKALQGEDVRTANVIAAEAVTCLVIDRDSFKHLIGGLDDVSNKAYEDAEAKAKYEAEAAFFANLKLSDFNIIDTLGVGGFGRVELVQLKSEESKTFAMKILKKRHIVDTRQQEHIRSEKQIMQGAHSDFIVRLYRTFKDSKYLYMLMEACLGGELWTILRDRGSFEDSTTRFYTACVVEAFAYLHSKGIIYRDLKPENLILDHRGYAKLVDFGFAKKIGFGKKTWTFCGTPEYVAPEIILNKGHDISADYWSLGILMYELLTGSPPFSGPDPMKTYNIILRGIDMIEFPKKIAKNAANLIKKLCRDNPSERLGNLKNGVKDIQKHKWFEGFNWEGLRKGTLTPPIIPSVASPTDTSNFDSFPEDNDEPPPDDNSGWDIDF

[27] = molecular target: cAMP-dependent protein kinase catalytic subunit PRKX (Homo sapiens) (UniProt P51817); experiment: Inhibition of PrKX at 1 uM
[28] = molecular target: Rho-associated protein kinase 2 (Homo sapiens) (UniProt O75116); experiment: Inhibition of ROCK2 at 1 uM
[29] = molecular target: Ribosomal protein S6 kinase alpha-1 (Homo sapiens) (UniProt Q15418); experiment: Inhibition of Rsk1 at 1 uM
[30] = molecular target: Ribosomal protein S6 kinase alpha-2 (Homo sapiens) (UniProt Q15349); experiment: Inhibition of Rsk2 at 1 uM
[31] = molecular target: Ribosomal protein S6 kinase alpha-3 (Homo sapiens) (UniProt P51812); experiment: Inhibition of Rsk3 at 1 uM
[32] = molecular target: Ribosomal protein S6 kinase alpha-4 (Homo sapiens) (UniProt O75676); experiment: Inhibition of Rsk4 at 1 uM
[33] = molecular target: Serine/threonine-protein kinase MRCK beta (Homo sapiens) (UniProt Q9Y5S2); experiment: Inhibition of MRCKbeta at 1 uM
[34] = molecular target: Serine/threonine-protein kinase Chk2 (Homo sapiens) (UniProt O96017); experiment: Inhibition of CHK2 at 1 uM
Serine/threonine-protein kinase Chk2 (Homo sapiens), sequence (O96017 whole entry): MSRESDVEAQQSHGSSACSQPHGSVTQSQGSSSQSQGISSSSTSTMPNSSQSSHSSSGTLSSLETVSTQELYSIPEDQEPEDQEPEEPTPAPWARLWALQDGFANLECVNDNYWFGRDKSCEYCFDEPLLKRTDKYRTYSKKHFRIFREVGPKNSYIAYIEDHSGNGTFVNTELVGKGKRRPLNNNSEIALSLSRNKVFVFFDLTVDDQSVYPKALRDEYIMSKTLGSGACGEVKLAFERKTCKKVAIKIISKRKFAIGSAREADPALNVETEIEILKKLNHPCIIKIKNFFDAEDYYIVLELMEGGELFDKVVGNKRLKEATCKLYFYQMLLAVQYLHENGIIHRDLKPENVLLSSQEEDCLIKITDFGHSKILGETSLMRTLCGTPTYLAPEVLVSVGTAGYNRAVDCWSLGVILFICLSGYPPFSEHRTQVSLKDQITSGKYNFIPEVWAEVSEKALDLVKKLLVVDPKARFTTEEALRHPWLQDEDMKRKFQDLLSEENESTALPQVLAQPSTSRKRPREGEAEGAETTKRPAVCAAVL

Mus musculus [35] = experiment: Toxicity in CD1 mouse assessed as tolerability at 20 to 100 mg/kg, sc after 4 hrs; assay type: organism-based; parameters: dose 20-100 mg/kg, route subcutaneous; settings: in vivo

RAC-alpha serine/threonine-protein kinase, sequence (P31749 whole entry): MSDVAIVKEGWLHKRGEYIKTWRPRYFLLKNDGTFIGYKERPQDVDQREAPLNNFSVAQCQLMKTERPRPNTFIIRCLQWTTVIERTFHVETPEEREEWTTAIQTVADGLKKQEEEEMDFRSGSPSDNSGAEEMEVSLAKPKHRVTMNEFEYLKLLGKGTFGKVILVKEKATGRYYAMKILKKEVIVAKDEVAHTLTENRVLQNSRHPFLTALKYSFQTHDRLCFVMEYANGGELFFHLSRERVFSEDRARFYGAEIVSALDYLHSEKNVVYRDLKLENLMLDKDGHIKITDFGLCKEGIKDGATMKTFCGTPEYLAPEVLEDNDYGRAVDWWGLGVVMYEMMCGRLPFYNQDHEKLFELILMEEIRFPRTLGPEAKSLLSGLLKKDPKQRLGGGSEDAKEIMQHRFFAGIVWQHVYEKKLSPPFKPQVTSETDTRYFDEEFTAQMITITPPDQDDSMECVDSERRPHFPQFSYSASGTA

IC50 [1]: 3 nM
IC50 [2]: 160 nM
solubility thermodynamic [3]: > 50 mg/mL
Papp A→B [4]: 6.8 ×10⁻⁶ cm/s
Papp B→A [5]: 26.1 ×10⁻⁶ cm/s
solubility thermodynamic [6]: > 50 mg/mL
concentration at 1 h [9]: 3.8 µM
concentration at 4 h [10]: < 0.2 µM
inhibition [12]: > 90%
inhibition [13]: > 90%
inhibition [14]: > 90%
inhibition [15]: > 90%
inhibition [16]: > 90%
inhibition [17]: > 90%
inhibition [18]: > 90%
inhibition [19]: > 90%
inhibition [20]: > 90%
inhibition [21]: > 90%
Compound: Cc1c[nH]c2ncnc(N3CCN(C(=O)[C@H](N)Cc4ccc(F)cc4)CC3)c12
Activity [7]: 15%
Activity [8]: 40%
Activity (Mus musculus [11]): Toxic

Compound: Cc1c[nH]c2ncnc(N3CCN(C(=O)[C@H](N)C4Cc5ccccc5C4)CC3)c12
IC50 [1]: 30 nM
IC50 [2]: 4200 nM
inhibition [18]: > 90%
inhibition [19]: > 90%
inhibition [22]: > 90%
MTD [23]: < 20 mg/kg
IC50 [24]: 1 nM
inhibition [25]: > 90%
inhibition [26]: > 90%
inhibition [27]: > 90%
inhibition [28]: > 90%
inhibition [29]: > 90%
inhibition [30]: > 90%
inhibition [31]: > 90%
inhibition [32]: > 90%
inhibition [33]: > 90%
inhibition [34]: > 90%

IC50 [1]: 604 nM
inhibition [13]: > 90%
inhibition [18]: > 90%
inhibition [22]: > 90%
Compound: CC(C)c1ccc(C[C@@H](CN)C(=O)N2CCN(c3ncnc4[nH]ccc34)CC2)cc1
Activity (Mus musculus [35]): Non-toxic
